Assay results gathered from unrelated publications.
Compare with care: the assays were run in different laboratories.

SMILES	cell line	test	conditions	measurement	result
C(=N\Nc1cc(N/N=C/c2ccc3ccccc3n2)ncn1)/c1ccc2ccccc2n1	Bel-7402	cell growth or viability, MTT	48 h	IC50	34 µM
Oc1cccc(-c2nc(N3CCOCC3)c3oc4ncccc4c3n2)c1	MOLM-13	cell growth or viability, CCK-8	1 µM	inhibition	14.3%
O=C(O[C@@H]1COC(=O)c2cc(O)c(O)c(O)c2-c2c(cc(O)c(O)c2O)C(=O)O[C@H]1[C@@H]1OC(=O)c2cc(O)c(O)c(O)c2-c2c(O)c(O)c(O)c3c2C(=O)O[C@H]1[C@@H]3O)c1cc(O)c(O)c(O)c1	SIM-A9	NO release, inhibitor, Griess	10.7 µM, LPS-stimulated	inhibition	52%
N[C@@H](CO)C(=O)Nc1ccccc1/N=c1\cc(-c2ccc3c(c2)OCO3)oc2ccccc12	MOLM-13	cell growth or viability, CCK-8	1 µM	inhibition	8.02%
CCCCCCCCCCCCCCCCCCOc1ccccc1CC(=O)OCC[N+]1(C)CCCCC1	NCI-H23	cell growth or viability, SRB	10 µM	inhibition	70.2%
CNCc1ccc(-c2cc(-c3nc(-c4ccc(S(=O)(=O)C(C)C)cc4)cnc3N)on2)cc1	CT26	cell growth or viability, ATP luminescence	48 h	IC50	1.98 µM
NCCC(=O)Nc1ccc(/N=c2\cc(-c3ccc4c(c3)OCO4)oc3ccccc23)cc1	MOLM-13	cell growth or viability, CCK-8	1 µM	inhibition	3.6%
COc1ncnc(C2CC2)c1-c1ncc2cnn(Cc3ccc(-c4nc(C(F)(F)F)cn4C(C)C)cc3)c2n1	CHP-212	cell growth or viability, SRB	25 µM	viability	76.7%
N#CSCc1cc(=O)oc2cc(O)ccc12	SW1573	cell growth or viability, SRB		GI50	5.5 µM
CCCCCCCCCCCCCCCCCCOc1ccccc1CC(=O)OCC[N+](C)(C)C	NCI-H23	cell growth or viability, SRB	10 µM	inhibition	59.8%
COCCC(=O)Nc1ccccc1/N=c1\cc(-c2ccc3nc(N)oc3c2)oc2ccccc12	MOLM-13	cell growth or viability, CCK-8	1 µM	inhibition	2.66%
O=C(C[C@@H](C(F)F)n1ccc(F)n1)N1CCC(O)(Cn2cnc3c(cnn3-c3ccc(F)cc3)c2=O)CC1	CHP-212	cell growth or viability, SRB	27.43 nM	viability	72.4%
C[C@@H]1COCCN1c1cc(C2([S@](C)(=N)=O)CC2)nc(-c2cc[nH]c3nccc2-3)n1	CT26	cell growth or viability, ATP luminescence	48 h	IC50	8.64 µM
CCCCCCCCCCCCCCCCCCOc1ccc(CC(=O)OCC[N+](CC)(CC)CC)cc1	NCI-H23	cell growth or viability, SRB	10 µM	inhibition	39.5%
COC(=O)[C@H]1[C@@H](O)[C@@]2(O)c3c(OC)cc(O[C@@H]4O[C@@H]([C@H](O)CO)CO[C@H]4OC)cc3O[C@@]2(c2ccc(OC)cc2)[C@@H]1c1ccccc1	C6661	cell growth or viability, MTS	48 h	IC50	0.007 µM
O=C(N[C@@H](CSCc1ccc([N+](=O)[O-])cc1)C(=O)NO)c1ccccc1	NCI-H1573	cell growth or viability, MTT	48 h	IC50	2.37 µM
COc1ccc2oc(-c3ccc4nc(N)oc4c3)c/c(=N\c3ccccc3NC(=O)CCN)c2c1	MOLM-13	cell growth or viability, CCK-8	1 µM	inhibition	61.4%

SMILES	cell line	test	conditions	measurement	result
CC(C)C[C@H](NC(=O)[C@H](Cc1ccccc1)NC(=O)c1cnccn1)B(O)O	CHP-212	cell growth or viability, SRB	41.15 nM	viability	90.7%
NCCC(=O)Nc1ccccc1/N=c1\cc(-c2ccc3nc(N)oc3c2)oc2cc(O)ccc12	MOLM-13	cell growth or viability, CCK-8	1 µM	inhibition	3.71%
CCc1nc(C(N)=O)c(Nc2ccc(N3CCC(N4CCN(C)CC4)CC3)c(OC)c2)nc1NC1CCOCC1	MOLM-13	cell growth or viability	72 h	GI50	0.032 µM
CCCCCCCCCCCCCCCCCCOc1cccc(CC(=O)OCC[N+](CC)(CC)CC)c1	NCI-H23	cell growth or viability, SRB	10 µM	inhibition	64.3%
[NH2][Pt]([NH2])([Cl])[Cl]	SW1573	cell growth or viability, SRB		GI50	2.7 µM
CCCCCCCCCCCCCCCCCCOCC(COP(=O)([O-])OCC[N+](C)(C)C)OC (stereo not shown)	NCI-H23	cell growth or viability, SRB	10 µM	inhibition	10.9%
COCCC(=O)Nc1ccccc1/N=c1\cc(-c2ccc3c(c2)OCO3)oc2ccccc12	MOLM-13	cell growth or viability, CCK-8	1 µM	inhibition	6.03%
CNC(=O)c1cc(Oc2ccc(NC(=O)Nc3ccc(Cl)c(C(F)(F)F)c3)cc2)ccn1	Bel-7402	cell growth or viability, MTT	48 h	IC50	5.06 µM
CCCCCCCCCCCCCCCCCCOc1cccc(CC(=O)OCCC[N+](C)(C)C)c1	NCI-H23	cell growth or viability, SRB	10 µM	inhibition	24.1%
CC(=O)O[C@H]1C(=O)[C@@]2(C)[C@H]([C@H](OC(=O)c3ccccc3)[C@]3(O)C[C@H](OC(=O)[C@H](O)[C@@H](NC(=O)c4ccccc4)c4ccccc4)C(C)=C1C3(C)C)[C@]1(OC(C)=O)CO[C@@H]1C[C@@H]2O	CHP-212	cell growth or viability, SRB	0.1235 µM	viability	21.3%
C(=N\Nc1cc(N/N=C/c2ccc3ccccc3n2)nc(-c2ccccc2)n1)/c1ccc2ccccc2n1	Bel-7402	cell growth or viability, MTT	48 h	IC50	10.2 µM
CCCCCCCCCCCCCCCCCCOc1ccc(CC(=O)OCC[N+]2(C)CCOCC2)cc1	NCI-H23	cell growth or viability, SRB	10 µM	inhibition	5.91%
C(=N\Nc1cc(N/N=C/c2cccc3cccnc23)nc(-c2ccccc2)n1)/c1cccc2cccnc12	Bel-7402	cell growth or viability, MTT	48 h	IC50	11.1 µM
N#CSCCCCOc1ccc2c(-c3ccccc3)cc(=O)oc2c1	SW1573	cell growth or viability, SRB		GI50	25 µM
COc1cccc2c1C(=O)c1c(O)c3c(c(O)c1C2=O)C[C@@](O)(C(=O)CO)C[C@@H]3O[C@H]1C[C@H](N)[C@H](O)[C@H](C)O1	CHP-212	cell growth or viability, SRB	0.3704 µM	viability	19.4%
NCCCCC(=O)Nc1ccccc1/N=c1\cc(-c2ccc3c(c2)OCO3)oc2ccccc12	MOLM-13	cell growth or viability, CCK-8	1 µM	inhibition	-0.26%
CCCCCCCCCCCCCCCCCCOc1ccccc1CC(=O)OCC[N+](CC)(CC)CC	NCI-H23	cell growth or viability, SRB	10 µM	inhibition	86.9%
